Columns and labels:
BT-549 = experiment: Cytotoxicity against human BT549 cells by SRB method; assay type: functional
Procedure, shortened: (§1)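 NCI-60 in vitro drug screening panel. Values are the molar concentrations giving 50% growth inhibition (GI50) and total growth inhibition (TGI).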

SF-539 = experiment: Cytotoxicity against human SF539 cells by SRB method; assay type: functional; procedure, shortened: as §1
Mus musculus = experiment: Toxicity in athymic nude mouse xenografted with human UACC62 cells assessed as rapid and persistent weight loss at 10 mg/kg, ip; assay type: organism-based, UACC-62; set-up: dose 10 mg/kg, route intraperitoneal; details: in vivo
NCI-H322M = experiment: Cytotoxicity against human NCI-H322M cells by SRB method; assay type: functional; procedure, shortened: as §1
[1] = Cytotoxicity against human OVCAR4 cells by SRB method; assay type: functional; procedure, shortened: as §1
SF-268 = experiment: Cytotoxicity against human SF268 cells by SRB method; assay type: functional; procedure, shortened: as §1
RPMI-8226 = experiment: Cytotoxicity against human RPMI8226 cells by SRB method; assay type: functional; procedure, shortened: as §1
HOP-62 = experiment: Cytotoxicity against human HOP62 cells by SRB method; assay type: functional; procedure, shortened: as §1
[2] = Cytotoxicity against human UACC257 cells by SRB method; assay type: functional
Procedure, shortened: (§2)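 NCI-60 in vitro screen panel of human tumor lines; GI50 (molar concentration giving 50% growth inhibition) and TGI (total growth inhibition) taken from dose–response data.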

HeLa = experiment: Cytotoxicity against human HeLa cells assessed as reduction of colony formation incubated for 4 hrs followed by compound washout measured after 14 days relative to vehicle-treated control; assay type: functional, cell-based
Procedure, shortened: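 HeLa cells (300) were plated in dishes and treated with vehicle (DMSO) or compound for 4 h. They were then washed with DPBS and given fresh medium. After 14 days, colonies were fixed, stained with 0.5% crystal violet in 10% methanol and counted. Analysis was one-way ANOVA with Dunnett's post hoc test against vehicle.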

[3] = Cytotoxicity against human NCI-ADR-RES cells by SRB method; assay type: functional; procedure, shortened: as §1
[4] = Cytotoxicity against human UACC62 cells assessed as inhibition of colony formation at 5 nM incubated for 4 hrs followed by compound washout measured after 14 days relative to vehicle-treated control; assay type: functional; details: UACC-62
Procedure, shortened: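 Clonogenic test: 600 UACC-62 cells (RPMI1640, 10% FBS, gentamicin) adhered, exposed 4 h to vehicle (DMSO) or compound, washed with DPBS, fresh medium, grown 14 days; fixed, 0.5% crystal violet in 10% methanol, colonies counted; duplicate/triplicate, n = 2–4 experiments; one-way ANOVA with Dunnett's vs vehicle.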

TK-10 = experiment: Cytotoxicity against human TK10 cells by SRB method; assay type: functional; procedure, shortened: as §2
SK-MEL-28 = experiment: Cytotoxicity against human SK-MEL-28 cells by SRB method; assay type: functional; procedure, shortened: as §1
CAKI-1 = experiment: Cytotoxicity against human Caki1 cells by SRB method; assay type: functional; procedure, shortened: as §1
RXF 393 = experiment: Cytotoxicity against human RXF393 cells by SRB method; assay type: functional; procedure, shortened: as §1
NCI-H460 = experiment: Cytotoxicity against human NCI-H460 cells by SRB method; assay type: functional; procedure, shortened: as §1
CCRF-CEM = experiment: Cytotoxicity against human CCRF-CEM cells by SRB method; assay type: functional; procedure, shortened: as §1
[5] = Cytotoxicity against human PC3 cells by SRB method; assay type: functional; procedure, shortened: as §1
[6] = Cytotoxicity against human OVCAR8 cells by SRB method; assay type: functional; procedure, shortened: as §1
SNB-75 = experiment: Cytotoxicity against human SNB75 cells by SRB method; assay type: functional; procedure, shortened: as §2
KM12 = experiment: Cytotoxicity against human KM12 cells by SRB method; assay type: functional; procedure, shortened: as §1
SK-OV-3 = experiment: Resistance ratio of GI50 for human P-gp expressing SKOV3-M6/6 cells to GI50 for human SKOV3 cells; assay type: functional
Procedure, shortened: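 SRB assay in SK-OV-3 and its P-gp/MDR1 single-cell clone SK-OV-3/MDR-1-6/6; GI50 from percent growth dose–response curves, n = 3 or 4 independent experiments; relative resistance taken as ratio of GI50 in the MDR line to parental.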

A498 = experiment: Cytotoxicity against human A498 cells by SRB method; assay type: functional; procedure, shortened: as §1
MDA-MB-435 = experiment: Cytotoxicity against human MDA-MB-435 cells by SRB method; assay type: functional; procedure, shortened: as §1
NCI-H522 = experiment: Cytotoxicity against human NCI-H522 cells by SRB method; assay type: functional; procedure, shortened: as §1
HL-60(TB) = experiment: Cytotoxicity against human HL-60(TB) cells by SRB method; assay type: functional
Procedure, shortened: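 Tested in the NCI-60 in vitro screening panel. GI50 is the molar concentration giving 50% growth inhibition, and TGI is the molar concentration giving total growth inhibition.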

[7] = Cytotoxicity against human UACC62 cells by SRB method; assay type: functional; procedure, shortened: as §2
MOLT-4 = experiment: Cytotoxicity against human MOLT4 cells by SRB method; assay type: functional; procedure, shortened: as §1
M14 = experiment: Cytotoxicity against human M14 cells by SRB method; assay type: functional; procedure, shortened: as §1
IGROV-1 = experiment: Cytotoxicity against human IGROV1 cells by SRB method; assay type: functional; procedure, shortened: as §1
LOX IMVI = experiment: Cytotoxicity against human LOXIMVI cells by SRB method; assay type: functional; procedure, shortened: as §1
HCC 2998 = experiment: Cytotoxicity against human HCC2998 cells by SRB method; assay type: functional; procedure, shortened: as §1
[8] = read-out: LC50 (the source's name)

CC(C)[C@@]12SS[C@]3(C(=O)N1C)[C@@H](O)[C@]1(C45c6ccccc6N[C@H]4N4C(=O)[C@@]6(CO)SS[C@@]4(C(=O)N6C)[C@H]5O)c4ccccc4N[C@@H]1N3C2=O (stereo partly specified)
GI50 (BT-549): 14.8 nM
TGI (BT-549): 66.1 nM
CC50 (BT-549; [8]): 209 nM
GI50 (SF-539): 15.1 nM
TGI (SF-539): 58.9 nM
CC50 (SF-539; [8]): 200 nM
Activity (Mus musculus): 5%
GI50 (NCI-H322M): 20 nM
TGI (NCI-H322M): 102 nM
CC50 (NCI-H322M; [8]): 490 nM
GI50 ([1]; OVCAR-4): 5.9 nM
TGI ([1]; OVCAR-4): 12.9 nM
CC50 ([1]; OVCAR-4, read-out: LC50 (the source's name)): 27.5 nM
GI50 (SF-268): 22.4 nM
TGI (SF-268): 107 nM
CC50 (SF-268; [8]): 417 nM
GI50 (RPMI-8226): 12.3 nM
TGI (RPMI-8226): 34.7 nM
CC50 (RPMI-8226; [8]): > 50000 nM
GI50 (HOP-62): 11.7 nM
TGI (HOP-62): 30.9 nM
CC50 (HOP-62; [8]): 110 nM
GI50 ([2]; UACC-257): 8.7 nM
TGI ([2]; UACC-257): 19.5 nM
CC50 ([2]; UACC-257, read-out: LC50 (the source's name)): 43.7 nM
Activity (HeLa): Dose-dependent effect
GI50 [3]: 33.9 nM
TGI [3]: 120 nM
CC50 [3, 8]: 355 nM
inhibition at 0.005 µM [4]: 38%
GI50 (TK-10): 11.7 nM
TGI (TK-10): 24.5 nM
CC50 (TK-10; [8]): 57.5 nM
GI50 (SK-MEL-28): 12.6 nM
TGI (SK-MEL-28): 38 nM
CC50 (SK-MEL-28; [8]): 135 nM
GI50 (CAKI-1): 8.7 nM
TGI (CAKI-1): 22.4 nM
CC50 (CAKI-1; [8]): 85.1 nM
GI50 (RXF 393): 7.8 nM
TGI (RXF 393): 14.8 nM
CC50 (RXF 393; [8]): 28.2 nM
GI50 (NCI-H460): 20.9 nM
TGI (NCI-H460): 75.9 nM
CC50 (NCI-H460; [8]): 246 nM
GI50 (CCRF-CEM): 9.3 nM
TGI (CCRF-CEM): 38 nM
CC50 (CCRF-CEM; [8]): > 50000 nM
GI50 ([5]; PC-3): 15.5 nM
TGI ([5]; PC-3): 60.3 nM
CC50 ([5]; PC-3, read-out: LC50 (the source's name)): 209 nM
GI50 ([6]; OVCAR-8): 9.5 nM
TGI ([6]; OVCAR-8): 19.1 nM
CC50 ([6]; OVCAR-8, read-out: LC50 (the source's name)): 38 nM
GI50 (SNB-75): 13.5 nM
TGI (SNB-75): 50.1 nM
CC50 (SNB-75; [8]): 158 nM
GI50 (KM12): 19.5 nM
TGI (KM12): 87.1 nM
CC50 (KM12; [8]): 295 nM
Ratio (SK-OV-3): 1.7
GI50 (A498): 9.8 nM
TGI (A498): 28.2 nM
CC50 (A498; [8]): 105 nM
GI50 (MDA-MB-435): 10.7 nM
TGI (MDA-MB-435): 28.8 nM
CC50 (MDA-MB-435; [8]): 120 nM
GI50 (NCI-H522): 8.5 nM
TGI (NCI-H522): 17.8 nM
CC50 (NCI-H522; [8]): 38 nM
GI50 (HL-60(TB)): 26.3 nM
TGI (HL-60(TB)): 195 nM
CC50 (HL-60(TB); [8]): > 50000 nM
GI50 ([7]; UACC-62): 18.2 nM
TGI ([7]; UACC-62): 72.4 nM
CC50 ([7]; UACC-62, read-out: LC50 (the source's name)): 295 nM
GI50 (MOLT-4): 13.2 nM
TGI (MOLT-4): 67.6 nM
CC50 (MOLT-4; [8]): > 50000 nM
GI50 (M14): 13.5 nM
TGI (M14): 53.7 nM
CC50 (M14; [8]): 182 nM
GI50 (IGROV-1): 24.5 nM
TGI (IGROV-1): 100 nM
CC50 (IGROV-1; [8]): 339 nM
GI50 (LOX IMVI): 8.3 nM
TGI (LOX IMVI): 21.4 nM
CC50 (LOX IMVI; [8]): 46.8 nM
GI50 (HCC 2998): 53.7 nM
TGI (HCC 2998): 115 nM
CC50 (HCC 2998; [8]): 246 nM

Reference: ChEMBL document CHEMBL3351594, “Cytotoxic dimeric epipolythiodiketopiperazines from the ascomycetous fungus Preussia typharum” (J Nat Prod, 2014)
